From ChEMBL document CHEMBL4261600 (Eur J Med Chem, 2018) come the findings set out here.

The target of data set [1] is Serine/threonine-protein kinase 38 (Homo sapiens) (UniProt Q15208). The data set is described as follows: Binding affinity to wild-type human partial length NDR1 (N33 to E449 residues) expressed in mammalian expression system assessed as remaining unbound target protein level at 1000 nM by Kinomescan method relative to control.
For data set [2], the target named is Aurora kinase C (Homo sapiens) (UniProt Q9UQB9). Put plainly: Binding affinity to wild-type human full length AURKC (M1 to S275 residues) expressed in bacterial expression system assessed as remaining unbound target protein level at 1000 nM by Kinomescan method relative to control. The method in brief:
(§1)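 Single-point competition binding screen across a panel of 468 kinases and mutants, with the inhibitor at 1 μM. Binding is read out as percent of a DMSO control, and targets below 1 percent control were classed as strong binders.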

Data set [3] is described as follows: Cmax in Sprague-Dawley rat at 20 mg/kg, po by LC-MS/MS analysis. The format is ADME, organism-based. On the set-up: dose 20 mg/kg, route oral. The settings on record: in vivo.
The test system of the next data set is HL-60. Put plainly: Induction of apoptosis in human HL60 cells assessed as decrease in c-MYC level after 2 hrs by immunoblotting analysis. The format is functional, cell-based. (Immunoblotting shows a protein as a band on a membrane.)
The target in data set [4] is MAP/microtubule affinity-regulating kinase 3 (Homo sapiens) (UniProt P27448). Put plainly: Binding affinity to wild-type human full length MARK3 (M1 to L729 residues) expressed in bacterial expression system assessed as remaining unbound target protein level at 1000 nM by Kinomescan method relative to control. An outline of the steps: as §1
Data set [5] deals with Serine/threonine-protein kinase SIK2 (Homo sapiens) (UniProt Q9H0K1). Put plainly: Binding affinity to wild-type human full length SIK2 (M1 to N926 residues) expressed in bacterial expression system assessed as remaining unbound target protein level at 1000 nM by Kinomescan method relative to control. The method in brief:
(§2)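 Profiled in a KINOMEscan binding panel with the inhibitor at a single concentration of 1 μM. Binding to each kinase was read out as percent of control, relative to a DMSO control. Strong binders were defined as those with a percent control value below 1.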

The target of data set [6] is Serine/threonine-protein kinase tousled-like 1 (Homo sapiens) (UniProt Q9UKI8). Put plainly: Binding affinity to wild-type human partial length TLK1 (K447 to A754 residues) expressed in bacterial expression system assessed as remaining unbound target protein level at 1000 nM by Kinomescan method relative to control.
The species named for data set [7] is Homo sapiens. Put plainly: Selectivity ratio of IC50 for recombinant GST-tagged human full length CDK14/cyclin Y (2 to end residues) to IC50 for recombinant full length His-tagged human CDK9/CyclinT1.
Data set [8] concerns the target Ribosomal protein S6 kinase alpha-6 (Homo sapiens) (UniProt Q9UK32). Put plainly: Binding affinity to wild-type human partial length C-terminal RSK4 kinase domain 2 (I401 to Y711 residues) expressed in bacterial expression system assessed as remaining unbound target protein level at 1000 nM by Kinomescan method relative to control. An outline of the steps: (§3)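 KINOMEscan competition binding profile across a panel of 468 kinases and mutants, with the inhibitor tested at a single concentration of 1 μM. Binding is reported as percent of control, meaning signal relative to a DMSO control.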

Data set [9] addresses Mitotic checkpoint serine/threonine-protein kinase BUB1 (Homo sapiens) (UniProt O43683). The data set is described as follows: Binding affinity to wild-type human partial length BUB1 (Q724 to K1085 residues) expressed in mammalian expression system assessed as remaining unbound target protein level at 1000 nM by Kinomescan method relative to control. The method in brief:
as §2

Data set [10] concerns the target Discoidin domain-containing receptor 2 (Homo sapiens) (UniProt Q16832). The data set is described as follows: Binding affinity to wild-type human partial length DDR2 (V555 to E855 residues) expressed in mammalian expression system assessed as remaining unbound target protein level at 1000 nM by Kinomescan method relative to control.
Data set [11] deals with Tyrosine-protein kinase ABL1 (Homo sapiens), P00519 [E255K]. Put plainly: Binding affinity to human phosphorylated ABL1 E255K mutant (S229 to K512 residues) expressed in mammalian expression system assessed as remaining unbound target protein level at 1000 nM by Kinomescan method relative to control. The method in brief: (§4)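 KINOMEscan competition-binding profiling across the panel of 468 kinases and mutants, with inhibitor tested at 1 μM. Binding is expressed as percent of control, with DMSO as the reference control.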

The target of data set [12] is Activin receptor type-1B (Homo sapiens) (UniProt P36896). The data set is described as follows: Binding affinity to wild-type human ACVR1B (S187 to I505 residues) expressed in bacterial expression system assessed as remaining unbound target protein level at 1000 nM by Kinomescan method relative to control. An outline of the steps: as §1
Data set [13] addresses Serine/threonine-protein kinase 33 (Homo sapiens) (UniProt Q9BYT3). Put plainly: Binding affinity to wild-type human full length STK33 (M1 to L514 residues) expressed in bacterial expression system assessed as remaining unbound target protein level at 1000 nM by Kinomescan method relative to control. An outline of the steps:
as §2

In data set [14] the target is Tyrosine-protein kinase ABL1 (Homo sapiens) (UniProt P00519). Put plainly: Binding affinity to wild-type human non-phosphorylated ABL1 (S229 to K512 residues) expressed in mammalian expression system assessed as remaining unbound target protein level at 1000 nM by Kinomescan method relative to control. An outline of the steps: as §2
Data set [15] concerns the target Serine/threonine-protein kinase RIO3 (Homo sapiens) (UniProt O14730). The data set is described as follows: Binding affinity to wild-type human full length RIOK3 (M1 to E519 residues) expressed in bacterial expression system assessed as remaining unbound target protein level at 1000 nM by Kinomescan method relative to control. The method in brief: as §3
Data set [16] is filed under the species Homo sapiens. The data set is described as follows: Selectivity ratio of IC50 for recombinant full length His/GST-tagged human CDK5/p25 to IC50 for recombinant full length His-tagged human CDK9/CyclinT1.
Data set [17] concerns the target Serine/threonine-protein kinase Nek4 (Homo sapiens) (UniProt P51957). Put plainly: Binding affinity to wild-type human full length NEK4 (M1 to F841 residues) expressed in mammalian expression system assessed as remaining unbound target protein level at 1000 nM by Kinomescan method relative to control. The method in brief: as §1
The target in data set [18] is Uncharacterized serine/threonine-protein kinase SBK3 (Homo sapiens) (UniProt P0C264). The data set is described as follows: Binding affinity to wild-type human partial length SgK110 (L22 to R329 residues) expressed in bacterial expression system assessed as remaining unbound target protein level at 1000 nM by Kinomescan method relative to control.
The next data set relates to MV4-11. The data set is described as follows: Induction of apoptosis in human MV4-11 cells assessed as decrease in c-MYC level after 2 hrs by immunoblotting analysis. The data set is classed as functional, cell-based.
Data set [19] deals with Mast/stem cell growth factor receptor Kit (Homo sapiens), P10721 [V559D]. Put plainly: Binding affinity to human partial length KIT V559D mutant (Y545 to D952 residues) expressed in bacterial expression system assessed as remaining unbound target protein level at 1000 nM by Kinomescan method relative to control. An outline of the steps: as §4
Data set [20] concerns the target Mitogen-activated protein kinase 14 (Homo sapiens) (UniProt Q16539). Put plainly: Binding affinity to wild-type human full length p38-alpha (M1 to S360 residues) expressed in bacterial expression system assessed as remaining unbound target protein level at 1000 nM by Kinomescan method relative to control. An outline of the steps:
as §2

The target of data set [21] is Tyrosine-protein kinase Fgr (Homo sapiens) (UniProt P09769). The data set is described as follows: Binding affinity to wild-type human partial length FGR (L233 to T529 residues) expressed in bacterial expression system assessed as remaining unbound target protein level at 1000 nM by Kinomescan method relative to control.

The structures appear in SMILES notation.

Serine/threonine-protein kinase 38 (Homo sapiens), sequence (Q15208 2-465 limits assumed): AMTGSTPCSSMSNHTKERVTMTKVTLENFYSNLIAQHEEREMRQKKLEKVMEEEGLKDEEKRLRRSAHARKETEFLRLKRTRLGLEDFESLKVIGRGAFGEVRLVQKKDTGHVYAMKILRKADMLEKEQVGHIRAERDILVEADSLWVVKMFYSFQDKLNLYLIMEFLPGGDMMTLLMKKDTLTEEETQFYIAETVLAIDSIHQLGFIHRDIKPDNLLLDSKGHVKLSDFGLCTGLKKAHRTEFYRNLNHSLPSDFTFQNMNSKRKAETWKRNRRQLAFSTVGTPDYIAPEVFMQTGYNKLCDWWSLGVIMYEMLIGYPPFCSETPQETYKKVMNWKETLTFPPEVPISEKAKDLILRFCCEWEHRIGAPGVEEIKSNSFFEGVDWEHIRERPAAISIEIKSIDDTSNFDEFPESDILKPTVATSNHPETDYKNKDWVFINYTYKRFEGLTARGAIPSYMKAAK
Serine/threonine-protein kinase tousled-like 1 (Homo sapiens), sequence (Q9UKI8 whole entry, the tested form may be a part): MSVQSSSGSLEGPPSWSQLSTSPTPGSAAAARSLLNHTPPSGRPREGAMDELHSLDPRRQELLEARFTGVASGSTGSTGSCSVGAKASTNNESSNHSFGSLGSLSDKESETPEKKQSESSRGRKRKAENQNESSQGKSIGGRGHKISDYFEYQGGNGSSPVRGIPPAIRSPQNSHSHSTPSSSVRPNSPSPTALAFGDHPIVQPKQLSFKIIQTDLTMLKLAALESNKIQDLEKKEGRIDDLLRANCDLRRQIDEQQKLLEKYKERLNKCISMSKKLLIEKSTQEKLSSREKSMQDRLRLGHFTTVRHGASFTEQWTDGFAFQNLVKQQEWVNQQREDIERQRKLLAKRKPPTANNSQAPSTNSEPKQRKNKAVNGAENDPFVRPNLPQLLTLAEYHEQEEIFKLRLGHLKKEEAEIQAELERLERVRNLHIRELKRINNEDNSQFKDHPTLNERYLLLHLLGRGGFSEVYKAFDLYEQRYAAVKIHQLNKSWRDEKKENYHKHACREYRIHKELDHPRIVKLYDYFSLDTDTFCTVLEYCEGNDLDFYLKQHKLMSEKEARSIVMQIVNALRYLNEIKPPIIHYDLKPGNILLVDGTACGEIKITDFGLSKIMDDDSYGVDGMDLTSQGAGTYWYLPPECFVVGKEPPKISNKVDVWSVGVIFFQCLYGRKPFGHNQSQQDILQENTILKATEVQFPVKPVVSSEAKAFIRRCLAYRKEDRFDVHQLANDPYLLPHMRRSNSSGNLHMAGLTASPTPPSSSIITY
Tyrosine-protein kinase ABL1 (Homo sapiens), P00519 [E255K], sequence (P00519 whole entry E255K, the tested form may be a part): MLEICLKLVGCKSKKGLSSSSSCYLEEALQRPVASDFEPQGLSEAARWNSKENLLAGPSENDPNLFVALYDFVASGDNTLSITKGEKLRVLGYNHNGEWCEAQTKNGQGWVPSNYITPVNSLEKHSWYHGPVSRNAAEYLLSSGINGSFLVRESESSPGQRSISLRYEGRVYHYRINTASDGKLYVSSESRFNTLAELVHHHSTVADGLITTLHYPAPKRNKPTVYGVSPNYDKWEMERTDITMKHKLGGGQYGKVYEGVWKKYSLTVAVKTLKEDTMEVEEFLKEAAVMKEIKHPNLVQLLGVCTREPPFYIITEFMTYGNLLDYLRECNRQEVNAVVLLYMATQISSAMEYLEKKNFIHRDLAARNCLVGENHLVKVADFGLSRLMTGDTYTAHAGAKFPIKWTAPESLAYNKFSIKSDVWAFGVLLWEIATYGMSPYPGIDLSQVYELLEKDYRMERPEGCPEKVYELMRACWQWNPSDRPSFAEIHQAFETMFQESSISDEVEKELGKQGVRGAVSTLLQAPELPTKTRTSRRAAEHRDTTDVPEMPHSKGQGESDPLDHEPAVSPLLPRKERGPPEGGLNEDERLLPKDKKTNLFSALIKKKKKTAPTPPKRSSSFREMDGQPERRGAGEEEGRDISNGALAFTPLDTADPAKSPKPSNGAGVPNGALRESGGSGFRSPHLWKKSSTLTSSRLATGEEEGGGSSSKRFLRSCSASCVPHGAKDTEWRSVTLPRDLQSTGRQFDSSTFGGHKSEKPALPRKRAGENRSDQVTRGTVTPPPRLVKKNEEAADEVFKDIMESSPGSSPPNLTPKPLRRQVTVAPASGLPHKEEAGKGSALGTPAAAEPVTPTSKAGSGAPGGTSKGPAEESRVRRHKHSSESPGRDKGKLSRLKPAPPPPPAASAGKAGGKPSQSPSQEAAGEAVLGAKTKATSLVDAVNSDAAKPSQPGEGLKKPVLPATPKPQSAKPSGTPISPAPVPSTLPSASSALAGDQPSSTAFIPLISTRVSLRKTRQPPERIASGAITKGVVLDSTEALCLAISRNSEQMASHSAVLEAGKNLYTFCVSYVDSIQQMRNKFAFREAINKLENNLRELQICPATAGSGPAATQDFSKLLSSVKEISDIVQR
Tyrosine-protein kinase ABL1 (Homo sapiens), sequence (P00519 whole entry, the tested form may be a part): as the sequence (P00519 whole entry E255K, the tested form may be a part) above, with K255E counted along it
Tyrosine-protein kinase Fgr (Homo sapiens), sequence (P09769 2-529 limits assumed): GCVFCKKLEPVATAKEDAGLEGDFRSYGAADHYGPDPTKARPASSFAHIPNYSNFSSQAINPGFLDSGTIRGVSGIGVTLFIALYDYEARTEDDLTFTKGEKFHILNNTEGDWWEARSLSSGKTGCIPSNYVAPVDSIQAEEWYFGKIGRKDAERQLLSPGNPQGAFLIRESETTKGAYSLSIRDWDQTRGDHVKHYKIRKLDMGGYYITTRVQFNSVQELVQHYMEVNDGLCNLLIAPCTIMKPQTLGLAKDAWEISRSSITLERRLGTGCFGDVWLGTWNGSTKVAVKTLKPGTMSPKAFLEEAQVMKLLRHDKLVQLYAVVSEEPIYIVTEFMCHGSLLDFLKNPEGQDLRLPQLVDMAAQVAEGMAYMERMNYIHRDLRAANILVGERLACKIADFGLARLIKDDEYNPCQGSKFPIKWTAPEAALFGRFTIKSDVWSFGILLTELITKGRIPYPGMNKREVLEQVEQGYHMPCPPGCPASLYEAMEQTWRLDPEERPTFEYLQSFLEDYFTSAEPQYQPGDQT
Serine/threonine-protein kinase Nek4 (Homo sapiens), sequence (P51957 whole entry, looked up, the tested form may be a part): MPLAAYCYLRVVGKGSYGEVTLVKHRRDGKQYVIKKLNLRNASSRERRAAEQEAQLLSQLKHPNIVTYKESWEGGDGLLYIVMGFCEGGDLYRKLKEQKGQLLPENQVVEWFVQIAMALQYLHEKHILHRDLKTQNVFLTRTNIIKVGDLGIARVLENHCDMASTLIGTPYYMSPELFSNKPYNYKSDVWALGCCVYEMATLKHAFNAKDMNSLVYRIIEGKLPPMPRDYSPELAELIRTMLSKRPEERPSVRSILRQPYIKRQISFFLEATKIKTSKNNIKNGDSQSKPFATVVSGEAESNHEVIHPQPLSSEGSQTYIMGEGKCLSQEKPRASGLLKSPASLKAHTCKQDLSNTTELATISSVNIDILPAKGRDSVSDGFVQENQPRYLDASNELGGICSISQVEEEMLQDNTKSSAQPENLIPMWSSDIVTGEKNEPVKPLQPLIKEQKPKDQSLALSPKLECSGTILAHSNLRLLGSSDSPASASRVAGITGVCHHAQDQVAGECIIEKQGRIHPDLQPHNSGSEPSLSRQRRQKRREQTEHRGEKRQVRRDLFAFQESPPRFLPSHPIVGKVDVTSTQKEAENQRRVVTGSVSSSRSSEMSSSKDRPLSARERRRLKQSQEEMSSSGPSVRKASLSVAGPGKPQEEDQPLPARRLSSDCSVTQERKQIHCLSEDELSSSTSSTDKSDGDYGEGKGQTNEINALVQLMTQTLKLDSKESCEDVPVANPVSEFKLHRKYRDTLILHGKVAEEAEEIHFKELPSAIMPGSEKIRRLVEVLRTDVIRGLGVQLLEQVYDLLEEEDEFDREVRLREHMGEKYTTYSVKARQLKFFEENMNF
Ribosomal protein S6 kinase alpha-6 (Homo sapiens), sequence (Q9UK32 whole entry, the tested form may be a part): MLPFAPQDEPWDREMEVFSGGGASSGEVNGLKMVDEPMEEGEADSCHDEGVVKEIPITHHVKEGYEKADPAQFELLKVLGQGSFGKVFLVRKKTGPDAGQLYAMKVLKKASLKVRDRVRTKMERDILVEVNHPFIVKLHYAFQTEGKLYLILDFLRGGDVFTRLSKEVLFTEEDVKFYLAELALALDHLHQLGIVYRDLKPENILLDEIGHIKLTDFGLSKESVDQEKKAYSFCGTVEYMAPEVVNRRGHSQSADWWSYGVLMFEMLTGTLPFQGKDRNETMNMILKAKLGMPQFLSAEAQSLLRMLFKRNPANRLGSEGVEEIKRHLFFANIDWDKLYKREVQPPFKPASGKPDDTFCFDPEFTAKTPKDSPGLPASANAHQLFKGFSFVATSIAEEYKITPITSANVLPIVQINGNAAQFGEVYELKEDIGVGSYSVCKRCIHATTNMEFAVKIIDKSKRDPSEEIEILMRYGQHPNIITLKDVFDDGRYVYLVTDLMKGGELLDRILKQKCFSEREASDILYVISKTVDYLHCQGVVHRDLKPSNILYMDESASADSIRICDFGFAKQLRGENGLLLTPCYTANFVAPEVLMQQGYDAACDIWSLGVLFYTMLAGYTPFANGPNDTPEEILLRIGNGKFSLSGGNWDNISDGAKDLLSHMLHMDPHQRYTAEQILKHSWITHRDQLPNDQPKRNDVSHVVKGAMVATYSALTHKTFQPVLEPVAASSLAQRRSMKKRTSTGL
Uncharacterized serine/threonine-protein kinase SBK3 (Homo sapiens), sequence (P0C264 whole entry, the tested form may be a part): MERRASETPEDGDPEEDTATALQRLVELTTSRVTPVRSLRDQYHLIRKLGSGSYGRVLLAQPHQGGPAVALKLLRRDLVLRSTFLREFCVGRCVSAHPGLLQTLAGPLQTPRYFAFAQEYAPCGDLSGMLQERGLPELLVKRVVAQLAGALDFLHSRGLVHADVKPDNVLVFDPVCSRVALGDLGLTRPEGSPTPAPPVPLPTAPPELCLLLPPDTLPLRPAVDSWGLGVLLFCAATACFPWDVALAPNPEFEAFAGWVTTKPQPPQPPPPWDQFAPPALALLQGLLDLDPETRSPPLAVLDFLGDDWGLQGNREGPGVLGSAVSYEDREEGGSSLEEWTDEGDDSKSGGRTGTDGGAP

Broadly, the Cmax is the maximum level reached in the sampled fluid or tissue. For the molecule `COCCN[C@H]1CC[C@H](Nc2cc(-c3csc(NCC4(C#N)CCOCC4)n3)c(Cl)cn2)CC1`, the Activity in data set [1] is 78%; in data set [2], 100%; with HL-60, “Dose-dependent effect”; in [4], 100%; in data set [5], 100%; in data set [6], 81%. For the same molecule, the Activity was 99% in data set [8]; 96% in data set [9]; 97% in [10]; 72% in data set [11]; 92% in data set [12]; 78% in data set [13]. The Activity in data set [14] was 100%; in [15], 99%; in data set [17] it was 98%; in data set [18], 89%; with MV4-11, “Dose-dependent effect”; in [19] it was 100%. Moreover, the values for the Activity in data set [20] and in [21] were 98% and 90%, respectively. This molecule also showed a Cmax in [3] of 329 ng/mL. For the same molecule, the Ratio IC50 in the data set listed under Homo sapiens [7] and in the data set listed under Homo sapiens [16] was greater than 1000 in each case.
